Only some compounds are listed: those with a hit (about 9.5% of all), similar ones and a draw of the others.
M1 agonist: activates the M1 muscarinic receptor. B-score at 10 µM. actives 3% (n = 64,000). CHO-M1 cells, Fluo-4 calcium fluorescence, agonist mode; active compounds read high;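 active means fluorescence rise, raw or as B-score row- and column-corrected plate score, outside the 99.7% band of its plate's samples, either direction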
mHtt clearance: mutant huntingtin protein clearance | HeLa Exon1htt(103Q)mCFP, aggregate imaging; zero = plate's median compound well | inhibition, % at 1.5 µM | actives 0.42% (n = 47,000);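 active means inhibition of aggregate fluorescence above about 70%, also judged a hit by eye on the cell image, limit read from the data, passing the limit was not always enough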;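 further: cells exposed to compound for three days before fixation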
M1 antagonist: blocks the rat M1 muscarinic receptor response to acetylcholine; P08482; B-score at 10 µM; CHO-M1 cells, Fluo-4 calcium, ACh EC80 antagonist mode; active compounds read low; actives 3.4% (n = 64,000);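 active means calcium fluorescence response, raw or row-and-column corrected B-score, differing from the plate sample mean either way at a set confidence level, mostly lower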
Target sequence (P08482 whole entry, looked up): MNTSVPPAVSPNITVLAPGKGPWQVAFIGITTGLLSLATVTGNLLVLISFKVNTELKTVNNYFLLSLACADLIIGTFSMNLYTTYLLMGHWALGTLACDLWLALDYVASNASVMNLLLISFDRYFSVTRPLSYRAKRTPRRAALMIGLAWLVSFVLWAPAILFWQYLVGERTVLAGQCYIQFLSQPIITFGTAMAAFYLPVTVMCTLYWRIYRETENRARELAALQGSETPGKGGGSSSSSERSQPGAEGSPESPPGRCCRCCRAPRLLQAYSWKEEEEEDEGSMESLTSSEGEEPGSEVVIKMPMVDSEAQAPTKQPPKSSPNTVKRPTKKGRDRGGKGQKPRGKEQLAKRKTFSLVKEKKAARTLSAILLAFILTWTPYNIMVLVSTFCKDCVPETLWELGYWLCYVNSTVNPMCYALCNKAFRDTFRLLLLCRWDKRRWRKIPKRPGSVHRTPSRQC
D1 mod: D1 dopamine receptor (human) allosteric modulation. actives 5.9% (n = 58,000). P21728. HEK293 D1, CRE-luciferase, dopamine EC30 potentiation; actives deviate in either direction. B-score at 10 µM;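 active means luminescence count or its row- and column-corrected plate score outside the 99.7% band of the plate's sample wells, on either side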
Jurkat tox 60K: cytotoxicity toward Jurkat cells; Jurkat E6.1 viability, ATP luminescence, 48 h; inhibition, % at 4 µM; actives 1.2% (n = 56,000); AID 463;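 active means inhibition above the mean inhibition of all tested compounds plus 3 SD, cut at about 28% in these data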
HEK293 NFkB inh: inhibitors of the PMA/ionomycin-induced NF-kB reporter in HEK293 cells. HEK-293 NF-kB luciferase reporter, luminescence. inhibition, % at 3 µM. actives 0.21% (n = 62,000). AID 465;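 active means inhibition above the mean of all tested compounds plus 3 SD, cut at about 40% in these data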
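Reagent: PMA plus ionomycin mix as NF-kB-activating stimulus. Assay system: NF-kB luciferase reporter HEK-293 cells. Technique: luminescence from luciferase substrate reagent. Incubation: 1 h compound pre-incubation, 16 h PMA/ionomycin at 37 °C. Benchmarks: DMSO only as uninhibited control, 10 µM reference inhibitor as full inhibition. Repeats: tested once.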
D1 PAM confirm: confirmation of human D1 dopamine receptor allosteric modulators; actives 88% (n = 2,200); HEK293 D1 CRE-luciferase, dopamine EC30 potentiation; active compounds read high; luminescence at 10 µM; shares compounds with D1 mod; AID 642;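 active means luminescence in either of two replicates above the same-plate mean plus 3 SD of the low-dose dopamine control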
D1 no dopamine: activates D1 CRE-luciferase signal without dopamine present. shares compounds with D1 mod. HEK293 D1 CRE-luciferase, luminescence, no dopamine; active compounds read high. luminescence at 10 µM. actives 0.8% (n = 1,900). AID 646; in the data active means luminescence above about 3900
Isoprot counter: isoproterenol response counter-screen activity for D1 modulators. shares compounds with D1 mod. HEK293 D1 CRE-luciferase, isoproterenol EC30 counter-screen; active compounds read high. luminescence at 10 µM. actives 63% (n = 2,200);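 active means luminescence in either replicate above plate mean of wells with a partly effective reference agonist dose plus 3 SD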;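 further: isoproterenol raises cAMP through native beta-adrenoceptor Gs so signal bypasses D1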
Each line names hits and unclear results; the compound was inactive in the other large screens (follow-up assays come after a bar, where shown).

CCOCC(=O)Nc1c(C(=O)OCC)oc2ccccc12	D1 mod 8.8 (no result: mHtt clearance) | D1 PAM confirm 17016 | D1 no dopamine inactive | Isoprot counter 4516
O=C(c1ccc(Cl)cc1)c1oc2ccccc2c1CS(=O)c1ccccc1 (stereo unspecified)	none (no result: M1 agonist, M1 antagonist, D1 mod, Jurkat tox 60K, HEK293 NFkB inh)
Cc1nn(-c2ccccc2)c2c1/C(=N/O)CC(C)(C)C2	D1 mod 12 | D1 PAM confirm 11596 | D1 no dopamine inactive | Isoprot counter 3788
COCCn1c(SCC(=O)NCCc2ccccc2)nnc1-c1ccco1	none (no result: mHtt clearance)
Nc1ccc(SC(F)(F)F)cc1C(=O)c1ccccc1	D1 mod 14 (no result: mHtt clearance) | D1 PAM confirm 13336 | D1 no dopamine inactive | Isoprot counter 5068
COc1ccc(-n2c(=O)c3ccccc3n(CC(=O)NC3CCCC3)c2=O)cc1	none (no result: M1 agonist, mHtt clearance, M1 antagonist, D1 mod)
O=C(NCc1ccco1)c1cccc2c1C(=O)N(C1CCCCC1)C2	D1 mod 17 (no result: M1 agonist, mHtt clearance, M1 antagonist) | D1 PAM confirm 21064 | D1 no dopamine inactive | Isoprot counter 4164
CCOC(=O)c1oc2nc(C(C)C)c3c(c2c1N)CC(C)(C)OC3	D1 mod 4.7 | D1 PAM confirm 6644 | D1 no dopamine inactive | Isoprot counter 2908
Cc1ccc(C2C(C#N)=C(N)SC(N)=C2C#N)cc1	none
CCSc1oc(-c2ccco2)nc1S(=O)(=O)c1ccccc1	D1 mod 3 (no result: Jurkat tox 60K) | D1 PAM confirm 24204 | D1 no dopamine inactive | Isoprot counter 3872
CC1CCc2c(sc3nc(SCc4nc(-c5ccccc5)no4)n(C)c(=O)c23)C1 (stereo unspecified)	none (no result: mHtt clearance)
Cc1cc(-n2nc(C)cc2C)nc(N)n1	D1 mod 5.6 (no result: mHtt clearance) | D1 PAM confirm 10308 | Isoprot counter 2752
CCc1ccc2nc(NC3=NCN(CCOC)CN3)nc(C)c2c1	none (no result: mHtt clearance)
Cc1cc(C)c(C(=O)CC2(O)C(=O)Nc3ccccc32)cc1C (stereo unspecified)	none (no result: D1 mod, Jurkat tox 60K)
CCOC(=O)CSc1nnc(-c2ccco2)n1-c1ccc(C)cc1	D1 mod 4.3 | D1 PAM confirm inactive | Isoprot counter 2988
Cc1ccnn2c(-c3ccccc3)c3c(=O)n(C)c(=O)n(C)c3c12	D1 mod 9.1 | D1 PAM confirm 12160 | D1 no dopamine inactive | Isoprot counter 3604
CC(C)CC(=O)O/N=C1\C(=O)N(Cc2ccc(Cl)cc2)c2ccc([N+](=O)[O-])cc21	none (no result: M1 agonist, M1 antagonist, D1 mod, Jurkat tox 60K, HEK293 NFkB inh)
CC(=O)Nc1cccc(C(=O)OCc2ccc(C(=O)Oc3ccc(Cl)cc3)cc2)c1	none (no result: M1 agonist, M1 antagonist, D1 mod, Jurkat tox 60K, HEK293 NFkB inh)
CC(C)CSc1nc2ccccc2c(=O)[nH]1	none (no result: M1 agonist, M1 antagonist, D1 mod, Jurkat tox 60K, HEK293 NFkB inh)
COc1ccc(OC)c(S(=O)(=O)Nc2ccc(CC(=O)O)cc2)c1	none (no result: mHtt clearance)
O=C(Nc1ccc2c(c1)OCO2)c1cccc2c1C(=O)N(C1CCCCC1)C2	none (no result: M1 agonist, mHtt clearance, M1 antagonist)
CC(C)(C)OC(=O)N1CCC(c2c(C(=O)O)cnn2-c2ccccc2)CC1	none
COc1ccc(OCCC(=O)Nc2cc(C)on2)cc1	none
COc1ccc(-n2nc3ccccc3n2)cc1	D1 mod 3.2 (no result: mHtt clearance) | D1 PAM confirm 10504 | D1 no dopamine inactive | Isoprot counter inactive
COC(=O)Cc1[nH]nc2c1C(c1c[nH]c3ccccc13)C(C#N)=C(N)O2 (stereo unspecified)	D1 mod 8 | D1 PAM confirm 10912 | Isoprot counter 3492
CCOC(=O)C(C)n1cnc2c(cnn2-c2ccc(Cl)cc2)c1=O (stereo unspecified)	none (no result: mHtt clearance, D1 mod)
NC(=O)c1oc2ccccc2c1NC(=O)c1ccc(F)cc1	D1 mod 4.5 | D1 PAM confirm 7528 | D1 no dopamine inactive | Isoprot counter inactive
O=C(COc1ccccc1)NCC(c1cccs1)N1CCOCC1 (stereo unspecified)	none (no result: Jurkat tox 60K)
CCn1c2ccccc2c2cc(Nc3cc(C)nc4ncnn34)ccc21	D1 mod 7.5, Jurkat tox 60K 99, HEK293 NFkB inh 47 (no result: mHtt clearance) | D1 PAM confirm 11088 | D1 no dopamine inactive | Isoprot counter 3620
O=C(c1ccccc1)N(Cc1ccccc1)c1ccccn1	D1 mod 5.8 (no result: mHtt clearance) | D1 PAM confirm 9876 | Isoprot counter inactive
COc1ccc2c(Cl)c(C(N)=O)sc2c1	D1 mod 7.3 (no result: mHtt clearance) | D1 PAM confirm 15304 | D1 no dopamine inactive | Isoprot counter 3248
Cc1ccc(OC(=O)Cn2c(C(F)(F)F)nc3ccccc32)cc1	none (no result: M1 agonist, M1 antagonist, D1 mod, Jurkat tox 60K, HEK293 NFkB inh)
CCOc1ccc(N2CC(C(=O)Nc3ccc(S(=O)(=O)N4CCOCC4)cc3)CC2=O)cc1 (stereo unspecified)	none (no result: mHtt clearance)
Cn1c(-c2ccc(F)cc2)cnc1NCc1ccc(F)cc1	none (no result: M1 agonist, M1 antagonist, D1 mod, Jurkat tox 60K, HEK293 NFkB inh)
O=C(CC1NCCNC1=O)OCCCc1ccccc1 (stereo unspecified)	none (no result: mHtt clearance)
O=C(CSc1nnc(Cc2ccccc2)n1Cc1ccco1)NC12CC3CC(CC(C3)C1)C2	none
C=CCSc1nc2ccccc2c(=O)[nH]1	D1 mod 3 (no result: mHtt clearance) | D1 PAM confirm 9580 | D1 no dopamine inactive | Isoprot counter inactive
CC1CCCC(C)N1C(=O)Cn1cc(/C=C2/C(=O)Nc3ccccc32)c2ccccc21 (stereo unspecified)	none (no result: M1 agonist, M1 antagonist, D1 mod, Jurkat tox 60K, HEK293 NFkB inh)
Cc1noc(C)c1C(=O)N1CCN(Cc2ccccc2)CC1	none (no result: M1 agonist, M1 antagonist, D1 mod, Jurkat tox 60K, HEK293 NFkB inh)
O=C1CC(c2ccccc2)Sc2ccccc2N1 (stereo unspecified)	D1 mod 26 (no result: mHtt clearance) | D1 PAM confirm 18012 | D1 no dopamine inactive | Isoprot counter 3720
CC(C)c1ccc(CNC(=O)CSCC(=O)Nc2ccc3ccccc3c2)cc1	none (no result: M1 agonist, M1 antagonist, D1 mod, Jurkat tox 60K, HEK293 NFkB inh)
COC(=O)c1[nH]c2ccc(C)cc2c1NC(=O)CN1CCCC(C)(C)C1	none
C=CCNc1nc(N(c2ccccc2)c2ccccc2)nc(-n2ccnc2)n1	none
COC(=O)c1cccc(CSc2nnc(-c3ccco3)n2-c2ccccc2)c1	D1 mod 4.2 (no result: mHtt clearance) | D1 PAM confirm 17968 | D1 no dopamine inactive | Isoprot counter 4484
Nc1nc2sc3c(c2c(=O)s1)CCCC3	D1 mod 14 (no result: mHtt clearance) | D1 PAM confirm 13312 | D1 no dopamine inactive | Isoprot counter 3388
Cc1nnc(N(Cc2ccco2)C(=O)c2cccc(C#N)c2)s1	none (no result: Jurkat tox 60K)
Cn1nnnc1Sc1ncnc2scc(-c3ccccc3)c12	D1 mod 5.6 (no result: mHtt clearance) | D1 PAM confirm 22236 | D1 no dopamine inactive | Isoprot counter 5292
Cc1nc2sc3c(c2c(=O)[nH]1)CCC3	D1 mod 3.1 (no result: mHtt clearance) | D1 PAM confirm 11308 | D1 no dopamine inactive | Isoprot counter inactive
COC(=O)c1ccc(CSc2ccc3nnc(-c4ccccn4)n3n2)o1	none
CCOc1ccc(-c2cc3nc(C4CCN(C(=O)OC(C)(C)C)CC4)c(C(=O)O)cn3n2)cc1	D1 mod 13 (no result: mHtt clearance) | D1 PAM confirm 13012 | D1 no dopamine inactive | Isoprot counter 5244
COc1ccc2c3c(c(=O)oc2c1OCC(N)=O)CCCC3	none (no result: D1 mod)

Screening data as filed in PubChem.
